Measurements of several laboratories.
Each line is one published result; the experiments were not run side by side.
PPO3: PPO3 (Agaricus bisporus, UniProt C7FF04)
BMX: Cytoplasmic tyrosine-protein kinase BMX (BMX, Homo sapiens, UniProt P51813)
PDE5A: cGMP-specific 3',5'-cyclic phosphodiesterase (PDE5A, Homo sapiens, UniProt O76074)
MEP1A: Meprin A subunit alpha (MEP1A, Homo sapiens, UniProt Q16819)
AURKB: Aurora kinase B (AURKB, Homo sapiens, UniProt Q96GD4)
PFF0160c: Dihydroorotate dehydrogenase (quinone), mitochondrial (PFF0160c, Plasmodium falciparum, UniProt Q08210)
KDM1A: Lysine-specific histone demethylase 1A (KDM1A, Homo sapiens, UniProt O60341)
PDE4A: 3',5'-cyclic-AMP phosphodiesterase 4A (PDE4A, Homo sapiens, UniProt P27815)
HDAC2: Histone deacetylase 2 (HDAC2, Homo sapiens, UniProt Q92769)
PARP1: Poly [ADP-ribose] polymerase 1 (PARP1, Homo sapiens, UniProt P09874)

`Cc1ccc(C(C)C)cc1NC(=O)COC(=O)/C=C/c1ccccc1O` has an IC50 of 1.81 µM (PPO3; enzyme activity; inhibitor).
With `Cc1cnc(-c2ccc(-c3ccc(NC(=O)Nc4c(F)cc(F)cc4F)cc3F)c3c2C(=O)NC3)[nH]1` the IC50 was 0.0144 µM (BMX; enzyme activity; inhibitor).
`COc1ccc([C@@H]2c3[nH]c4ccccc4c3C[C@H]3C(=O)N(c4ccc(Cl)cc4)C(=O)N23)cc1OC` gave an IC50 of 5.36 µM (PDE5A; enzyme activity; inhibitor; FP).
For `O=C(CCN(Cc1ccc(Cl)cc1F)Cc1ccc(Cl)c(O)c1F)NO`, the IC50 was 0.215 µM (MEP1A; enzyme activity; inhibitor).
For `Cc1ccc(C(C)C)cc1NC(=O)COC(=O)/C=C/c1ccc(O)cc1`, the IC50 was 1.41 µM (PPO3; enzyme activity; inhibitor).
`CCCCC[C@H](O)/C=C/[C@H]1[C@@H]2CO[C@@H](C2)[C@@H]1C/C=C\CCCC(=O)O` has an IC50 of 0.013 µM (Thromboxane A2 receptor (TBXA2R, Homo sapiens, UniProt P21731); ligand displacement; radioligand).
For `Cc1ccc(COc2ccc3c(c2)NC(=C(C#N)C(=O)c2ccc(Cl)cc2Cl)NC3=O)cc1`, the IC50 was 280 µM (Cytoplasmic dynein 1 heavy chain 1 (DYNC1H1, Homo sapiens, UniProt Q14204); ATPase activity; inhibitor).
For `CC(=O)Nc1ccc(N=Nc2c(N)nc(N)nc2N)cc1`, the IC50 was 29.8 µM (PPO3; enzyme activity; inhibitor; absorbance).
For `CCCCc1ccc(-c2ccc(-c3cc(C(=O)O)c4cc(Cl)cc(Cl)c4n3)o2)cc1`, the IC50 was 52.1 µM (Eukaryotic initiation factor 4A-I (EIF4A1, Homo sapiens, UniProt P60842); ATPase activity; inhibitor; absorbance).
`Cc1cc(Nc2cc3ncccc3c(N[C@@H]3C[C@H]4CC[C@@H](C3)N4CCC#N)n2)n[nH]1` has an IC50 of > 10 µM (AURKB; target engagement in cells; inhibitor; BRET).
For `Cc1cc(Nc2ccc(C(F)(F)F)cc2)n2nc(OCCN(C)C)nc2n1`, the IC50 was > 10 µM (PFF0160c; enzyme activity; inhibitor).
With `CC1Cc2ccccc2N1C(=O)NCCCCN(C)[C@@H]1Cc2cccc3[nH]c(=O)n(c23)C1` (mixture of isomers) the IC50 was 4.12 µM (5-hydroxytryptamine receptor 2A (HTR2A, Homo sapiens, UniProt P28223); ligand displacement; radioligand).
For `COC(=O)[C@@H]1Cc2c([nH]c3ccccc23)[C@H](c2cccnc2)N1`, the IC50 was > 10 µM (PDE5A; enzyme activity; inhibitor; FP).
With `CCCS(=O)(=O)Nc1ccc(F)c(C(=O)c2c[nH]c3ncc(Cl)cc23)c1F` the IC50 was 0.022 µM (Serine/threonine-protein kinase A-Raf (ARAF, Homo sapiens, UniProt P10398); enzyme activity; inhibitor; lysate).
The IC50 of `Cc1cc(Nc2cccc(Cl)c2)n2nc(CN)nc2n1` is reported as > 10 µM (PFF0160c; enzyme activity; inhibitor).
The IC50 of `CCCSc1nc(Sc2nnnn2C)c2nnn(C3CCCC3)c2n1` is reported as 0.413 µM (KDM1A; enzyme activity; inhibitor; fluorescence).
The IC50 of `COc1ccc([C@@H]2CN(C(=O)[C@@H](O)CO)C[C@@]2(C)[C@@H](C)O)cc1OC1CN(c2ccc(C)cn2)C1` is reported as 9e-05 µM (PDE4A; enzyme activity; inhibitor).
`CNCCOc1nc2nc(C)cc(Nc3ccc(S(F)(F)(F)(F)F)cc3)n2n1` gave an IC50 of > 10 µM (PFF0160c; enzyme activity; inhibitor).
`CC(C)C[C@H]1CC(=O)N2CCC[C@H]2C(=O)N[C@@H](CCCCCC(=O)NO)C(=O)N[C@@H](Cc2c[nH]c3ccccc23)C(=O)N1` has an IC50 of 0.0035 µM (HDAC2; enzyme activity; inhibitor).
With `COc1ccc2c(Oc3ccc4c(C(=O)Nc5ccccc5N)cccc4c3)ccnc2c1` the IC50 was 0.009 µM (AURKB; enzyme activity; inhibitor).
The IC50 of `CCCSc1nc(Sc2nnnn2C)c2nnn(CCc3c[nH]c4ccccc34)c2n1` is reported as 0.253 µM (KDM1A; enzyme activity; inhibitor; fluorescence).
`C=CC(=O)Nc1cc(Nc2nccc(Nc3cc(Cl)c(F)cc3C(C)(C)O)n2)c(OC)cc1N1CC[C@@H](N(C)C)C1` gave an IC50 of 2.29 µM (BMX; enzyme activity; inhibitor; with preincubation).
For `CNCCOc1nc2nc(C)cc(Nc3ccc(C(F)(F)F)cc3)n2n1`, the IC50 was > 10 µM (PFF0160c; enzyme activity; inhibitor).
With `COc1ccc([C@@H]2c3[nH]c4ccccc4c3C[C@H]3C(=O)N(C(C)(C)C)C(=O)N23)cc1OC` the IC50 was 6.21 µM (PDE5A; enzyme activity; inhibitor; FP).
`CNc1cc(Nc2ccc(C(F)(F)F)cc2)n2ncnc2n1` gave an IC50 of 7.4 µM (PFF0160c; enzyme activity; inhibitor).
The IC50 of `Cc1cc(Nc2ccc(Cl)cc2)n2nc(CCN)nc2n1` is reported as > 10 µM (PFF0160c; enzyme activity; inhibitor).
For `Cc1[nH]ncc1C(=O)N1CCC(C)(NC(=O)c2c[nH]c(=O)c3ccccc23)C1` (stereo not shown), the IC50 was 0.794 µM (PARP1; enzyme activity; inhibitor).
For `O=C(CCN(Cc1ccc2c(c1)OCO2)Cc1ccc(Cl)cc1F)NO`, the IC50 was 0.186 µM (MEP1A; enzyme activity; inhibitor).
For `CCN1C(=O)[C@H]2Cc3c([nH]c4ccccc34)[C@H](c3ccc(OC)c(OC)c3)N2C1=O`, the IC50 was 7 µM (PDE5A; enzyme activity; inhibitor; FP).
With `COc1cc(C[C@H]2C(=O)OC[C@@H]2Cc2ccc(OC)c(OC)c2)ccc1O` the IC50 was > 20 µM (PDE5A; enzyme activity; inhibitor).
For `CN1CCN(c2ccc(Nc3ncc4cc(C#N)c(=O)n(C5CCCC5)c4n3)cc2)CC1`, the IC50 was 0.638 µM (Tyrosine-protein kinase TXK (TXK, Homo sapiens, UniProt P42681); enzyme activity; inhibitor).
For `CC(C)(C)N1C(=O)[C@H]2Cc3c([nH]c4ccccc34)[C@H](c3cccnc3)N2C1=O`, the IC50 was 4.75 µM (PDE5A; enzyme activity; inhibitor; FP).
`COc1ccc(N=Nc2c(N)nc(N)nc2Cl)cc1` gave an IC50 of 28 µM (PPO3; enzyme activity; inhibitor; absorbance).
For `Cc1cc(Nc2ccc(S(F)(F)(F)(F)F)cc2)n2nc(OCCN(C)C)nc2n1`, the IC50 was > 10 µM (PFF0160c; enzyme activity; inhibitor).
`O=C(O)CCCC(=O)N1CCN(C(=O)c2cc(Cc3n[nH]c(=O)c4ccccc34)ccc2F)CC1` has an IC50 of 0.0067 µM (PARP1; enzyme activity; inhibitor).
With `CNCCOc1nc2nc(C)cc(Nc3ccc(Cl)cc3)n2n1` the IC50 was > 10 µM (PFF0160c; enzyme activity; inhibitor).
With `Cc1ccc(C(C)C)cc1NC(=O)COC(=O)c1ccc(O)cc1` the IC50 was 18 µM (PPO3; enzyme activity; inhibitor).
`CCCC[C@H](NC(=O)[C@H](C)c1c(C)[nH]c2ccc(O)cc12)c1ncc(-c2cc3ccccc3nc2OC)[nH]1` gave an IC50 of 9.75 µM (Cannabinoid receptor 1 (CNR1, Homo sapiens, UniProt P21554); cell-free assay).
`Nc1nc(N)c(N=Nc2ccccc2[N+](=O)[O-])c(N)n1` gave an IC50 of 34.1 µM (PPO3; enzyme activity; inhibitor; absorbance).
For `CCCON(Cc1ccc(C(=O)NO)cc1)C(=O)Nc1ccc(N(C)C)cc1`, the IC50 was 1.14 µM (HDAC2; enzyme activity; inhibitor; fluorescence).
The IC50 of `CNCCc1nc2nc(C)cc(Nc3ccc(Cl)cc3)n2n1` is reported as > 10 µM (PFF0160c; enzyme activity; inhibitor).
With `CCOCc1nc(O)c(-c2nnc(Cc3ccc(Cl)cn3)o2)c(O)c1-c1c(OC)cccc1OC` the IC50 was > 30 µM (Adenosine receptor A2a (ADORA2A, Homo sapiens, UniProt P29274); ligand displacement; radioligand).
`COc1ccc(C2=NN(C3CCCCCC3)C(=O)[C@@H]3CC=CC[C@H]23)cc1-c1ccc(C(=O)NCC(N)=O)cc1` (relative stereo) has an IC50 of 0.316 µM (PDE4A; enzyme activity; inhibitor).
